Measurements taken from PMC7502546 (ACS chemical biology, 2020).
pKi: −log10 of the molar value. Like-named read-outs stand apart in the source and are kept apart here.

Tests used:
[1] = test system: CaV1.3 channels; conditions: micromolar concentrations; cited from earlier work
[2] = test system: Cav1.3 calcium channels in adult SN dopaminergic (DA) neurons; test: Voltage clamp of acutely isolated SN dopaminergic neurons from WT mice; type: cell-based
In short: (§1)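 SN dopaminergic neurons were acutely isolated from brain slices of young adult (P25) wild-type or CaV1.3 ([…]) knockout mice. Whole-cell voltage clamp used Ba2+ as charge carrier, with voltage ramps from −70 mV to +30 mV. Test compound was applied at 5 μM and 50 μM on wild-type cells and 50 μM on knockout cells. Maximum calcium permeability was compared by Mann-Whitney test.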

[3] = target: CaV1.2-V1063I (Oryctolagus cuniculus, UniProt P15381, V1063I); test: Whole-cell patch clamp, CaV1.2-V1063I channels; type: cell-based, rabbit; conditions: read-out: percent inhibition of evoked currents (median)
[4] = target: CaV1.2-I1183V (Oryctolagus cuniculus, UniProt P15381, I1183V); test: Whole-cell patch clamp, CaV1.2-I1183V channels; type: cell-based, rabbit; conditions: read-out: percent inhibition of evoked currents
[5] = target: CaV1.3-M1078L (Rattus norvegicus, UniProt P27732, M1078L); test: Whole-cell patch clamp, CaV1.3-M1078L channels; type: cell-based; conditions: read-out: percent inhibition of evoked currents (median)
In short: (§2)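 Rat α1D (wild type or point mutants made by site-directed mutagenesis, sequence-verified) was transiently co-transfected with CaVβ3 and CaVα2δ-1 at 1:1:1 into tsA201 cells, with 1/40 (w/w) GFP. GFP-positive cells were whole-cell clamped 48 h later at 22–25 °C. External solution held 10 mM BaCl2 (pH 7.4); internal was NMG-based with 5 mM BAPTA. DMSO stocks were diluted into barium solution and perfused. Median percent inhibition was reported.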

[6] = test system: SN dopaminergic neuron from an adult Cav1.3-KO mouse; test: Voltage clamp of SN dopaminergic neurons from Cav1.3-KO mouse; type: cell-based; conditions: cp-PYT 50 μM; CaV1.3 knockout mouse
In short: as §1

[7] = test system: CaV1.3; type: cell-based, rat; conditions: for percent inhibition of evoked currents (median): wild-type CaV1.3, step −80 mV to 0 mV; for percentage inhibition of CaV1.3 peak currents (median): test step to 0 mV
In short: as §2

[8] = target: CaV1.3-M1078K (Rattus norvegicus, UniProt P27732, M1078K); test: Whole-cell patch clamp, CaV1.3-M1078K channels; type: cell-based; conditions: read-out: percent inhibition of evoked currents (median)
In short: as §2

[9] = target: CaV1.2-V1063M (Oryctolagus cuniculus, UniProt P15381, V1063M); test: Whole-cell patch clamp, CaV1.2-V1063M channels; type: cell-based, rabbit; conditions: read-out: percent inhibition of evoked currents (median)
Chain of CaV1.2-V1063M (P15381 whole entry V1063M): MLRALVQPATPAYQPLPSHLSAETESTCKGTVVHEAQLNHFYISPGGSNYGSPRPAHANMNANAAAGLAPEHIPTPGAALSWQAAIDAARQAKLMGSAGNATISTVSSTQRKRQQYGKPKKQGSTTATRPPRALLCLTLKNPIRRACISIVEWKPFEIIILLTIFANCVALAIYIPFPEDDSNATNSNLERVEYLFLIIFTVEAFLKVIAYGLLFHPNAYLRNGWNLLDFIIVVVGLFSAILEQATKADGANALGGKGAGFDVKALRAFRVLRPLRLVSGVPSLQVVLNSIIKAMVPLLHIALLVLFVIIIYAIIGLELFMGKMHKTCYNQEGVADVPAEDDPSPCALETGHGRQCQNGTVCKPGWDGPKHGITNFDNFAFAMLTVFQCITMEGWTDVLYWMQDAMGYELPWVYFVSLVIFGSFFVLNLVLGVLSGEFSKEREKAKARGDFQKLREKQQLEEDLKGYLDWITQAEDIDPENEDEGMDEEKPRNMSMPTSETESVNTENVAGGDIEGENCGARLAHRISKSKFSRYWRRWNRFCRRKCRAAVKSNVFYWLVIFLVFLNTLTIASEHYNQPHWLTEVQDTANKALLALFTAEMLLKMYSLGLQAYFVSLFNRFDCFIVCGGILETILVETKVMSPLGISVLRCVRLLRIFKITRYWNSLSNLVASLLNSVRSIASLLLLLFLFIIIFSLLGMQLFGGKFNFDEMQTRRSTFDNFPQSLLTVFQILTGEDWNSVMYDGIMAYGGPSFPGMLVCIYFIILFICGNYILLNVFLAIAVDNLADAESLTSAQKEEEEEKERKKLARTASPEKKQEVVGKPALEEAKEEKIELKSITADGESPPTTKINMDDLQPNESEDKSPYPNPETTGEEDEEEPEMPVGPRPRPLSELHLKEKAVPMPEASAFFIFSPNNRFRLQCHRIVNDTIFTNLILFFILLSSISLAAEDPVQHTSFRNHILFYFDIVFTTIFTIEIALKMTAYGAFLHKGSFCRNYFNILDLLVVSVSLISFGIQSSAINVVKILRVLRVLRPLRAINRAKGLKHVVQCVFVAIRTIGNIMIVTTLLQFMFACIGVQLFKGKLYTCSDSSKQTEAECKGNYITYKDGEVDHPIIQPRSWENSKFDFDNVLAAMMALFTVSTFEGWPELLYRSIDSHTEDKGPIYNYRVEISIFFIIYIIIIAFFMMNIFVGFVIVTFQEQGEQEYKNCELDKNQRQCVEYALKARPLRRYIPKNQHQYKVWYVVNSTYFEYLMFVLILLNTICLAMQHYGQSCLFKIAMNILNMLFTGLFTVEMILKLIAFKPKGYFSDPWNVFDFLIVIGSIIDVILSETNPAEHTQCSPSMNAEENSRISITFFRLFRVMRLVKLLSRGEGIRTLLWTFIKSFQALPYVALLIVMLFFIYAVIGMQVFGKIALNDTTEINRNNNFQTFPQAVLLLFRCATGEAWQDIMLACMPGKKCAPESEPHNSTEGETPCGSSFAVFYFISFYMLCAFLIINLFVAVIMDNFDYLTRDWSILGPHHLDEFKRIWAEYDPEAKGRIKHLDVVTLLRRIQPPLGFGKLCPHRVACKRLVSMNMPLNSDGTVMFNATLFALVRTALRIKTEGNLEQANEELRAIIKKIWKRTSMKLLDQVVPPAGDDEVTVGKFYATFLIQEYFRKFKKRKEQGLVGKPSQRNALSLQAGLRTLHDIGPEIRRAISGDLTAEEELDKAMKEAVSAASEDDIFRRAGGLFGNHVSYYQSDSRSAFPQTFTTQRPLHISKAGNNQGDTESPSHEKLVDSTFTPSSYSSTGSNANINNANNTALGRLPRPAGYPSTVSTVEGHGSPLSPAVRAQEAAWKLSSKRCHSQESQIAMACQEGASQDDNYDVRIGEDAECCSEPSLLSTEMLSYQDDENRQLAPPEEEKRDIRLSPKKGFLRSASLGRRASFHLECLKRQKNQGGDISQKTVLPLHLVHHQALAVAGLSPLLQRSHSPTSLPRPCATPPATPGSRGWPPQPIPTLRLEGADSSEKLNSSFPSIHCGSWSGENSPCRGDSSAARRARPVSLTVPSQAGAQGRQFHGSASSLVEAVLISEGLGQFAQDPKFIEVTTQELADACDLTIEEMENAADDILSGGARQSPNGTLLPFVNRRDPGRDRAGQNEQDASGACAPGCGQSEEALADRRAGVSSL
Chain of CaV1.2-V1063M (P54287 whole entry partner): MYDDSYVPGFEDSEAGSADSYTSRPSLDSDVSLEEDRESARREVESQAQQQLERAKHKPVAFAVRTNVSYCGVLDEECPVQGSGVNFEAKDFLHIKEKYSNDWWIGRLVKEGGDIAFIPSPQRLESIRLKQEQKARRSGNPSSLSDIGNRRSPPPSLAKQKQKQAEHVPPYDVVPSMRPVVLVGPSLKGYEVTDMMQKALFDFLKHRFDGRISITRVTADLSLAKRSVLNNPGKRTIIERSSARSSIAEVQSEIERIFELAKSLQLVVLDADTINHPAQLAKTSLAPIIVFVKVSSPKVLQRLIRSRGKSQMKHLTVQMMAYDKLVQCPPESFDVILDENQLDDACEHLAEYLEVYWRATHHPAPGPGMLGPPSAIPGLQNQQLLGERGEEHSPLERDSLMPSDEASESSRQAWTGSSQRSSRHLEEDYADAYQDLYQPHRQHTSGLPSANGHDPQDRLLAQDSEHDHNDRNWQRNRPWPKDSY
Chain of CaV1.2-V1063M (P54290 25-944 partner limits assumed): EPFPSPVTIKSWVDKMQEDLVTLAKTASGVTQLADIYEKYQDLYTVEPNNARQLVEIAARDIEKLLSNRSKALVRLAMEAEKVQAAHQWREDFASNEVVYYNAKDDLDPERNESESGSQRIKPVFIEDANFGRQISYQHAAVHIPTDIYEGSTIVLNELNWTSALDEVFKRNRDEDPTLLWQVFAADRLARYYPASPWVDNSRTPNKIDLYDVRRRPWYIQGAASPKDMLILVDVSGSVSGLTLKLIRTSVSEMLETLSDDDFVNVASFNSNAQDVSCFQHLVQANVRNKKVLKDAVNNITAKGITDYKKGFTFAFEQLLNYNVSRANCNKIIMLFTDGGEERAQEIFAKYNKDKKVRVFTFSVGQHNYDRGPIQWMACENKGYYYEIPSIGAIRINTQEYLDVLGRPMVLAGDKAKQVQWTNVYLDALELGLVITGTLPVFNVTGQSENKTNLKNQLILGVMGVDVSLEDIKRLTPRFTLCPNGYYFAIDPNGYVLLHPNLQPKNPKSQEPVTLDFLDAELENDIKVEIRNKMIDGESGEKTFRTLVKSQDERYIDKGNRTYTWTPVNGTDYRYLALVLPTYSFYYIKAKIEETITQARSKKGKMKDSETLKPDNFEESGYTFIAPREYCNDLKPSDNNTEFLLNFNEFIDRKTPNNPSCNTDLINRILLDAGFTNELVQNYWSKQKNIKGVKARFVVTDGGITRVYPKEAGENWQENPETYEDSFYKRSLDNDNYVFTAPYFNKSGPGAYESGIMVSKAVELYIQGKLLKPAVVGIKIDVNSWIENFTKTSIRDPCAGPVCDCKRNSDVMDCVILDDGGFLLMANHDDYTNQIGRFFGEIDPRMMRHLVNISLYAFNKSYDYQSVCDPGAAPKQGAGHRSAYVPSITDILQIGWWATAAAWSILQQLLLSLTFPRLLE
Chain of CaV1.2-V1063M (P54290 945-1091 partner limits assumed): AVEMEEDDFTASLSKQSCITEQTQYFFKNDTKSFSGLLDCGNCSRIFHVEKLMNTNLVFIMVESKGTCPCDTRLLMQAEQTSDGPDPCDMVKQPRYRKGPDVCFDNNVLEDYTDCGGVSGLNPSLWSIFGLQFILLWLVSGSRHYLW

[10] = test system: CaV1.3-M1078I; test: Whole-cell patch clamp, CaV1.3-M1078I channels; type: cell-based, rat
In short: as §2

[11] = test system: SN dopaminergic neurons; test: mito-roGFP mitochondrial oxidant stress in ex vivo brain slices; type: cell-based, mouse
[12] = target: CaV1.3 LTCCs (Rattus norvegicus, UniProt P27732); test: Equilibrium binding / displacement of 3H2-SKP004D11 in HEK293 membranes
Chain of CaV1.3 LTCCs (P27732 921-1530 limits assumed): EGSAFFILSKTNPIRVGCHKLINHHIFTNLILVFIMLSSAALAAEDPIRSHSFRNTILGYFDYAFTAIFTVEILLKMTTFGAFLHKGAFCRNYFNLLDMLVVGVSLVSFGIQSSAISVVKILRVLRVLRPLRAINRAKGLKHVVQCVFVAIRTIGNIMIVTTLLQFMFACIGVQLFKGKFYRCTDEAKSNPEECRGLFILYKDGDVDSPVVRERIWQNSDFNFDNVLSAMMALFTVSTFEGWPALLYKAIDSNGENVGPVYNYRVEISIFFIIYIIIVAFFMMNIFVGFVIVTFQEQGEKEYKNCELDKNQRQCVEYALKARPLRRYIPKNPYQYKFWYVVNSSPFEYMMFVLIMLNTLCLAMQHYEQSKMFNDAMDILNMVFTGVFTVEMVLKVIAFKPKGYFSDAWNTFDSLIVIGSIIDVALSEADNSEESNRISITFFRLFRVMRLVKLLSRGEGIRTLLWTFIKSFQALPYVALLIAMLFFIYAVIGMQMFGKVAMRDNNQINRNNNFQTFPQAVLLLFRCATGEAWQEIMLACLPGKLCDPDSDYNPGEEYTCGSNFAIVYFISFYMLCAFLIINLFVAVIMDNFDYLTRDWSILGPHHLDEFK
In short: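 Membranes came from HEK-293 cells stably expressing CaV1.3 α1D/β3/α2δ-1. They were washed in 40 mM HEPES, 100 mM NaCl, pH 8.0, homogenized on ice, and pelleted three times at 100,000 × g, 4 °C. Each reaction held 3.0 nM tritiated pyrimidinetrione ligand, 0.1–0.4 mg/mL protein, and unlabeled competitor, incubated 90 min at room temperature. Samples were filtered on GF/C and scintillation counted. Nonspecific binding used a saturating cold ligand. Ki came from a Langmuir fit plus Cheng-Prusoff; Kd came from a Scatchard plot (n = 4).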

[13] = test system: SN dopaminergic neurons; type: cell-based, mice; conditions: cp-PYT 50 μM; ex vivo brain slice
In short: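 Ex vivo brain slices from young adult mice were used. SN dopaminergic neurons were whole-cell patched and filled through the pipette with Alexa568 (20 μM) and Fluo-4 (200 μM). Two-photon laser scanning microscopy imaged Ca2+ along a dendrite while somatic voltage was recorded, before and after test compound application. Fluo-4 fluorescence was normalized to baseline (F0).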

[14] = rodents; cited from earlier work
[15] = test system: CaV1.3 channels; conditions: magnitude and selectivity dependent on auxiliary β subunit; cited from earlier work
[16] = target: CaV1.2 (wild-type) (Oryctolagus cuniculus, UniProt P15381); test: Whole-cell patch clamp, wild-type CaV1.2 channels; type: cell-based, rabbit; conditions: rabbit, pH 7.4
[17] = target: CaV1.3-V1198I (Rattus norvegicus, UniProt P27732, V1198I); test: Whole-cell patch clamp, CaV1.3-V1198I channels; type: cell-based; conditions: read-out: percent inhibition of evoked currents
In short: as §2

[18] = test system: CaV1.3 channels over CaV1.2 channels; conditions: cited from earlier work
[19] = test system: CaV1.3-M1078V; test: Whole-cell patch clamp, CaV1.3-M1078V channels; type: cell-based, rat; conditions: for percent inhibition of evoked currents (median): CaV1.3-M1078V
In short: as §2

[20] = target: CaV1.2-V1063L (Oryctolagus cuniculus, UniProt P15381, V1063L); test: Whole-cell patch clamp, CaV1.2-V1063L channels; type: cell-based, rabbit; conditions: read-out: percent inhibition of evoked currents (median)
Chain of CaV1.2-V1063L (P15381 whole entry V1063L): as the sequence (P15381 whole entry V1063M) above, with M1063L counted along it
Chain of CaV1.2-V1063L (P54287 whole entry partner): as the sequence (P54287 whole entry partner) above
Chain of CaV1.2-V1063L (P54290 25-944 partner limits assumed): as the sequence (P54290 25-944 partner limits assumed) above
Chain of CaV1.2-V1063L (P54290 945-1091 partner limits assumed): as the sequence (P54290 945-1091 partner limits assumed) above

[21] = target: CaV1.2-V1063K (Oryctolagus cuniculus, UniProt P15381, V1063K); test: Whole-cell patch clamp, CaV1.2-V1063K channels; type: cell-based, rabbit
[22] = test system: CaV1.3-T1081Y; test: Whole-cell patch clamp, CaV1.3-T1081Y channels; type: cell-based, rat
In short: as §2

[23] = target: CaV1.2-V1063M+I1183V (Oryctolagus cuniculus, UniProt P15381, I1183V/V1063M); test: Whole-cell patch clamp, CaV1.2-V1063M+I1183V channels; type: cell-based, rabbit; conditions: read-out: percent inhibition of evoked currents
[24] = target: CaV1.2 (Oryctolagus cuniculus, UniProt P15381); test: Whole-cell patch clamp, wild-type CaV1.2 channels; type: cell-based, rabbit; conditions: read-out: percent inhibition of evoked currents (median)

Compound: O=C1CC(=O)N(C2CCCC2)C(=O)N1CCc1cccc(Cl)c1 [cp-PYT, 1-(3-chlorophenethyl)-3-cyclopentylpyrimidine-2,4,6-trione]
- deactivation of tail currents [1]: slowed
- inhibition of whole cell Ba2+ currents ([2]; cp-PYT 5 μM, voltage ramps −70 mV to +30 mV, WT mice): modest inhibition
- inhibition of whole cell Ba2+ currents ([2]; cp-PYT 50 μM, WT mouse): inhibition
- inhibition at 100 µM [3]: 48%
- inhibition at 100 µM [4]: 12%
- inhibition at 100 µM [5]: 31%
- effect on whole cell Ba2+ currents [6]: no effect
- percent inhibition of evoked currents (median) ([7]; 100 μM cp-PYT): 60%
- percentage inhibition of CaV1.3 peak currents (median) ([7]; cp-PYT 10 μM, VH −50 mV): 46%
- percentage inhibition of CaV1.3 peak currents (median) ([7]; cp-PYT 10 μM, VH −80 mV): 26%
- tail current kinetics / channel deactivation rates ([7]; cp-PYT 10 μM, step back to −80 mV): did not alter
- tail current kinetics ([7]; cp-PYT 50 μM, step back to −80 mV): slowed
- inhibition at 100 µM [8]: 58%
- inhibition at 100 µM [9]: 47%
- percent inhibition of evoked currents (median) ([10]; 100 μM cp-PYT): 37%
- mitochondrial oxidant stress ([11]; cp-PYT 50 μM bath application): significantly diminished
- displacement of tritiated D11 binding ([12]; equilibrium membrane binding): displaced
- dendritic Ca2+ oscillations [13]: significantly reduced
- effect on pacemaking [13]: no effect
- reinstatement of alcohol- and cocaine-seeking [14]: disrupt
- inhibition of CaV1.3 channels [15]: did inhibit
- inhibition at 100 µM [16]: 21%
- inhibition at 100 µM [17]: 45%
- selectivity for inhibition of CaV1.3 channels over CaV1.2 channels [18]: highly selective
- percent inhibition of evoked currents (median) ([19]; 100 μM cp-PYT): 4%
- tail currents in M1078V mutant channels ([19]; cp-PYT (100 μM) in text): slowing of tail currents persisted
- inhibition at 100 µM [20]: 35%
- inhibition at 100 µM ([21]; read-out: percent inhibition of evoked currents): 40%
- percent inhibition of evoked currents (median) ([22]; 100 μM cp-PYT): 2%
- inhibition at 100 µM [23]: 32%

Compound: COC(=O)C1=C(C)NC(C)=C(C(=O)OC(C)C)C1c1cccc2nonc12 (centres unmarked) [isradipine, reference compound]
- inhibition at 5 µM [3]: 91%
- inhibition at 5 µM [4]: 95%
- inhibition at 5 µM [5]: 69%
- percent inhibition of evoked currents (median) ([7]; 5 μM isradipine): 90%
- percentage inhibition of CaV1.3 peak currents (median) ([7]; isradipine 100 nM (Fig. 4a legend), VH −50 mV): 92%
- percentage inhibition of CaV1.3 peak currents (median) ([7]; isradipine 100 nM (Fig. 4a legend), VH −80 mV): 43%
- inhibition at 5 µM [8]: 88%
- inhibition at 5 µM [9]: 92%
- percent inhibition of evoked currents (median) ([10]; 5 μM isradipine): 85%
- mitochondrial oxidant stress ([11]; isradipine 1 μM): diminished
- pKi [12]: 7.17
- fraction of 3H2-D11 binding not displaced ([12]; displacement by isradipine): ~ 20%
- reinstatement of alcohol- and cocaine-seeking [14]: disrupt
- inhibition at 5 µM [24]: 78%
- inhibition at 5 µM [17]: 94%
- percent inhibition of evoked currents (median) ([19]; 5 μM isradipine): 78%
- inhibition at 5 µM [20]: 95%
- inhibition at 5 µM ([21]; read-out: percent inhibition of evoked currents (median)): 72%
- percent inhibition of evoked currents (median) ([22]; 5 μM isradipine): 1%
- inhibition at 5 µM [23]: 93%
